Data: ChEMBL document CHEMBL4680226, “Design, synthesis, and evaluation of N-phenyl-4-(2-phenylsulfonamido)-benzamides as microtubule-targeting agents in drug-resistant cancer cells, displaying HDAC inhibitory response” (Eur J Med Chem, 2020)
Activity calls are given as the source filed them.

Columns and labels:
[1] = Antiproliferative activity against human KB7D cells incubated for 48 hrs by SRB assay; assay type: functional
How it was run: (§1)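 KB parental and resistant sublines kept in RPMI 1640 with 5% FBS at 37 °C, 5% CO2. Cells plated, left overnight, then given graded compound concentrations for 48 h. A time-zero plate was fixed with 10% TCA at dosing. Cells were stained with 0.4% SRB in 1% acetic acid, unbound dye washed off, bound dye dissolved in 10 mM Tris base, and absorbance read at 515 nm.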

KB-VIN [2] = experiment: Induction of apoptosis in human KB-VIN cells assessed as increase in cleaved caspase-8 expression at 0.05 uM measured after 48 hrs by Western blot analysis; assay type: functional, cell-based
How it was run: (§2)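 Resistant KB cells attached overnight, then drug-treated at the stated concentrations and times (24 h or 48 h). Lysates were immunoblotted for cleaved PARP, caspase-3, -8 and -9, and γH2AX, with anti-mouse or anti-rabbit IgG secondaries.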

KB7D [3] = experiment: Induction of apoptosis in human KB7D cells assessed as increase in cleaved caspase-9 expression at 0.01 to 0.1 uM measured after 48 hrs by Western blot analysis; assay type: functional, cell-based; conditions: dose 0.01-0.1 µM
How it was run: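 KB-7D cells in RPMI 1640 with 5% FBS and 1% penicillin-streptomycin at 37 °C, 5% CO2, attached overnight. Treated with indicated concentrations for 24 or 48 h, lysed, and immunoblotted for cleaved caspases.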

[4] = Antiproliferative activity against human KB-VIN cells incubated for 48 hrs by SRB assay; assay type: functional; conditions: KBVIN; how it was run: as §1
KB-VIN [5] = experiment: Cell cycle arrest in human KB-VIN cells assessed as increase in accumulation at sub-G1 phase at 0.5 uM measured after 24 hrs by propidium iodide staining based flow cytometry; assay type: functional
How it was run: (§3)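 Cells seeded at 2.5×10^5 per well and exposed to DMSO or compound for the stated times. They were washed in PBS and fixed overnight in ice-cold 70% ethanol at −20 °C. Staining used propidium iodide 80 µg/mL with 0.1% Triton X-100 and RNase A 100 µg/mL in PBS. DNA content was read by FACScan flow cytometry.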

KB-VIN [6] = experiment: Induction of apoptosis in human KB-VIN cells assessed as increase in cleaved caspase-3 expression at 0.1 to 0.5 uM measured after 24 hrs by Western blot analysis; assay type: functional, cell-based; conditions: dose 0.1-0.5 µM; how it was run: as §2
KB-VIN [7] = experiment: Induction of apoptosis in human KB-VIN cells assessed as increase in activated gammaH2AX expression at 0.05 uM measured after 48 hrs by Western blot analysis; assay type: functional, cell-based; how it was run: as §2
KB-VIN [8] = experiment: Induction of apoptosis in human KB-VIN cells assessed as increase in cleaved caspase-8 expression by Western blot analysis; assay type: functional, cell-based; how it was run: as §2
Tubulin (Homo sapiens) [9] = biological target: T1, Tubulin (Homo sapiens) (UniProt P68371+Q9H4B7+P0DPH7+P68366+Q13509+Q71U36+P04350+Q3ZCM7+P07437+P68363+Q9BQE3+Q6PEY2+Q13885+Q9BVA1+Q9BUF5); experiment: Induction of microtubule disruption in human KB-VIN cells at 0.05 uM measured after 24 hrs by DAPI staining based deconvolution fluorescence microscopic analysis; assay type: cell-based
How it was run: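 Cells on glass coverslips treated 24 h, fixed in 4% paraformaldehyde for 15 min, and permeabilized with 0.5% Triton X-100. Blocked in PBS/2% BSA, stained with anti-beta-tubulin (1:250) and Alexa 488 anti-mouse (1:250), and mounted with DAPI. Imaged by wide-field deconvolution microscopy.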

KB-VIN [10] = experiment: Induction of apoptosis in human KB-VIN cells assessed as increase in cleaved caspase-3 expression at 0.05 uM measured after 48 hrs by Western blot analysis; assay type: functional, cell-based; how it was run: as §2
KB-VIN [11] = experiment: Induction of apoptosis in human KB-VIN cells assessed as increase in cleaved caspase-3 expression by Western blot analysis; assay type: functional, cell-based; how it was run: as §2
Tubulin (Homo sapiens) [12] = biological target: T1, Tubulin (Homo sapiens); experiment: Induction of microtubule disruption in human KB7D cells assessed as polymerized fraction at 0.01 uM measured after 16 hrs by SDS-PAGE analysis (reference value: 26.4 to 29%); assay type: cell-based
How it was run: (§4)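 KB-Vin or KB-7D cells treated 16 h, then lysed 5 min at 37 °C in the dark in hypotonic buffer (1% NP-40, 1 mmol/L MgCl2, 2 mmol/L EGTA, 50 mmol/L Tris-HCl pH 6.8, protease inhibitors). Spun 13000 rpm, 10 min, room temperature. Soluble supernatant and resuspended polymerized pellet run on SDS-PAGE.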

KB7D [13] = experiment: Induction of apoptosis in human KB7D cells assessed as increase in cleaved caspase-3 expression at 0.01 to 0.1 uM measured after 48 hrs by Western blot analysis; assay type: functional, cell-based; conditions: dose 0.01-0.1 µM; how it was run: as §2
Tubulin (Homo sapiens) [14] = biological target: T1, Tubulin (Homo sapiens); experiment: Induction of microtubule disruption in human KB7D cells assessed as polymerized fraction at 0.1 uM measured after 16 hrs by SDS-PAGE analysis (reference value: 26.4 to 29%); assay type: cell-based; how it was run: as §4
KB-VIN [15] = experiment: Induction of apoptosis in human KB-VIN cells assessed as increase in cleaved caspase-8 expression at 0.1 to 0.5 uM measured after 24 hrs by Western blot analysis; assay type: functional, cell-based; conditions: dose 0.1-0.5 µM; how it was run: as §2
KB-VIN [16] = experiment: Induction of apoptosis in human KB-VIN cells assessed as increase in activated gammaH2AX expression at 0.1 to 0.5 uM measured after 24 hrs by Western blot analysis; assay type: functional, cell-based; conditions: dose 0.1-0.5 µM; how it was run: as §2
KB7D [17] = experiment: Induction of apoptosis in human KB7D cells assessed as increase in activated gammaH2AX expression at 0.01 to 0.1 uM measured after 48 hrs by Western blot analysis; assay type: functional, cell-based; conditions: dose 0.01-0.1 µM; how it was run: as §2
KB-VIN [18] = experiment: Induction of apoptosis in human KB-VIN cells assessed as increase in activated gammaH2AX expression by Western blot analysis; assay type: functional, cell-based; how it was run: as §2
KB7D [19] = experiment: Induction of apoptosis in human KB7D cells assessed as increase in cleaved caspase-3 expression by Western blot analysis; assay type: functional, cell-based; how it was run: as §2
KB-VIN [20] = experiment: Induction of apoptosis in human KB-VIN cells assessed as increase in cleaved PARP expression at 0.05 uM measured after 48 hrs by Western blot analysis; assay type: functional, cell-based; how it was run: as §2
KB-VIN [21] = experiment: Induction of apoptosis in human KB-VIN cells assessed as increase in cleaved PARP expression by Western blot analysis; assay type: functional, cell-based; how it was run: as §2
Tubulin (Homo sapiens) [22] = biological target: T1, Tubulin (Homo sapiens); experiment: Induction of microtubule disruption in human KB-VIN cells assessed as polymerized fraction at 0.1 uM measured after 16 hrs by SDS-PAGE analysis (reference value: 23.1 to 25.5%); assay type: cell-based; how it was run: as §4
Tubulin (Homo sapiens) [23] = biological target: T1, Tubulin (Homo sapiens); experiment: Induction of microtubule disruption in human KB-VIN cells assessed as polymerized fraction at 0.01 uM measured after 16 hrs by SDS-PAGE analysis (reference value: 23.1 to 25.5%); assay type: cell-based; how it was run: as §4
KB-VIN [24] = experiment: Cell cycle arrest in human KB-VIN cells assessed as increase in accumulation at sub-G1 phase at 0.05 uM measured after 48 hrs by propidium iodide staining based flow cytometry; assay type: functional; how it was run: as §3

COc1ccc(S(=O)(=O)Nc2ccccc2NCc2ccc(C(=O)Nc3ccccc3N)cc2)cc1
active: Activity (KB-VIN [2]) | Activity (KB7D [3]) | Activity (KB-VIN [5]) | Activity (KB-VIN [6]) | Activity (KB-VIN [7]) | Activity (KB-VIN [8]) Dose-dependent effect | Activity (Tubulin (Homo sapiens) [9]) | Activity (KB-VIN [10]) | Activity (KB-VIN [11]) Dose-dependent effect | Activity (KB7D [13]) | Activity (KB-VIN [15]) | Activity (KB-VIN [16]) | Activity (KB7D [17]) | Activity (KB-VIN [18]) Dose-dependent effect | Activity (KB7D [19]) Dose-dependent effect | Activity (KB-VIN [20]) | Activity (KB-VIN [21]) Dose-dependent effect | Activity (KB-VIN [24])
14.4%: Activity (Tubulin (Homo sapiens) [12])
25.9%: Activity (Tubulin (Homo sapiens) [23])
13.3%: Activity (Tubulin (Homo sapiens) [14])
22 nM: GI50 [4]
20.4%: Activity (Tubulin (Homo sapiens) [22])
12 nM: GI50 [1]
